According to ChEMBL document CHEMBL2040794, “Synthesis and structure-activity analysis of new phosphonium salts with potent activity against African trypanosomes” (J Med Chem, 2012):
The source made the active and inactive calls. The rule behind the calls is not given here.

Columns and labels:
[1] = Selectivity index, ratio of EC50 for rat L6 cells to EC50 for Trypanosoma brucei rhodesiense STIB900; format: toxicity, cell-based; conditions: L6 cells, read-out: Ratio EC50
Outline: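 Ratio of EC₅₀ in L6 cells to EC₅₀ against T. b. rhodesiense STIB900, both from Alamar blue assays.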

[2] = Selectivity index, ratio of EC50 for human HEK cells to EC50 for wild type Trypanosoma brucei brucei Lister 427; format: toxicity, cell-based, HEK293; conditions: HEK cells, read-out: Ratio EC50
Outline: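 Ratio of EC₅₀ in HEK cells to EC₅₀ in wild-type T. b. brucei s427, both from resazurin assays.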

[3] = tested on: Trypanosoma brucei brucei; test: Antitrypanosomal activity against Trypanosoma brucei brucei bloodstream forms assessed as decrease in cell count at 0.25 uM treated for 48 hrs followed by washout after 4 hrs by hemocytometric analysis; format: functional, organism-based
Outline: (§1)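 T. b. brucei bloodstream forms seeded at 10⁵ cells/mL with 0.25 μM compound; drug removed by centrifugation (1100g) after 30 min or 4 h and cells resuspended in drug-free fresh medium, or fresh medium still containing 0.25 μM compound; drug-free control run alongside. Growth followed over 48 h by microscopic hemocytometer counts in triplicate, averages reported.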

[4] = tested on: Trypanosoma brucei brucei; test: Resistance factor, ratio of EC50 for diminazene-, pentamidine-, and melaminophenyl arsenical-resistant HAPT1-deficient Trypanosoma brucei brucei B48 to EC50 for wild type Trypanosoma brucei brucei Lister 427; format: functional
Outline: (§2)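 Resistance factor is the EC50 in the resistant line (TbAT1-KO or B48) divided by the EC50 in wild-type s427. […] Resistant and wild-type EC50s were compared by Student t-test.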

[5] = tested on: Trypanosoma brucei brucei; test: Antitrypanosomal activity against diminazene-, pentamidine-, and melaminophenyl arsenical-resistant HAPT1-deficient Trypanosoma brucei brucei B48 after 3 days by alamar blue assay; format: functional, organism-based; conditions: Trypanosoma brucei, B48, 72 h
Outline: (§3)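 Bloodstream-form T. b. brucei (wild-type s427; TbAT1-KO, made from s427 by TbAT1 deletion; B48, selected from TbAT1-KO in vitro on pentamidine, lacking functional HAPT1). Cells were exposed to compound for 48 h, then resazurin (Alamar blue) was added for a further 24 h. A single fluorescence reading gave EC50.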

[6] = tested on: Trypanosoma brucei brucei; test: Antitrypanosomal activity against wild type Trypanosoma brucei brucei Lister 427 after 3 days by alamar blue assay; format: functional, organism-based; conditions: Trypanosoma brucei, Lister 427, 72 h; outline: as §3
[7] = Inhibition of Trypanosoma brucei brucei LAPT1 assessed as [3H]-pentamidine uptake after 120 secs by scintillation counting
Outline: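 LAPT1 transport: late-log trypanosomes from HMI-9/10% FBS culture washed into pH 7.3 HEPES-bicarbonate-glucose buffer; 1 μM final [³H]-pentamidine uptake over 120 s with competitor. Uptake terminated with 2 mM ice-cold pentamidine and oil centrifugation; counted by scintillation, Ki from sigmoid curves; triplicate, at least three separate occasions.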

[8] = tested on: Trypanosoma brucei brucei; test: Resistance factor, ratio of EC50 for diminazene aceturate-resistant TbAT1 gene-deficient Trypanosoma brucei brucei AT1-KO to EC50 for wild type Trypanosoma brucei brucei Lister 427; format: functional; outline: as §2
[9] = tested on: Trypanosoma brucei brucei; test: Antitrypanosomal activity against diminazene aceturate-resistant TbAT1 gene-deficient Trypanosoma brucei brucei AT1-KO after 3 days by alamar blue assay; format: functional, organism-based; conditions: Trypanosoma brucei, AT1-KO, 72 h; outline: as §3
[10] = Cytotoxicity against human HEK cells after 3 days by alamar blue assay; format: cell-based, HEK293; conditions: Homo sapiens, HEK293, 72 h
Outline: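 Human embryonic kidney cells tested by resazurin (Alamar blue) assay: 48 h with compound, then 24 h more after dye addition, single reading; EC₅₀ derived.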

[11] = tested on: Trypanosoma brucei brucei; test: Antitrypanosomal activity against Trypanosoma brucei brucei bloodstream forms assessed as decrease in cell count at 0.25 uM treated for 48 hrs followed by washout after 4 hrs measured after 44 hrs by hemocytometric analysis; format: functional, organism-based; outline: as §1
[12] = tested on: Trypanosoma brucei rhodesiense; test: Antitrypanosomal activity against Trypanosoma brucei rhodesiense STIB900 infected in rat L6 cells after 72 hrs by alamar blue assay; format: functional, organism-based; conditions: Trypanosoma brucei, STIB900, 72 h
[13] = tested on: Trypanosoma brucei brucei; test: Antitrypanosomal activity against Trypanosoma brucei brucei bloodstream forms assessed as decrease in cell count at 0.25 uM treated for 48 hrs followed by washout after 30 mins and measured after 48 hrs by hemocytometric analysis; format: functional, organism-based; outline: as §1
L6 = test: Cytotoxicity against rat L6 cells after 72 hrs by alamar blue assay; format: cell-based; conditions: Rattus norvegicus, L6, 72 h
[14] = Inhibition of Trypanosoma brucei brucei HAPT1 assessed as [3H]-pentamidine uptake after 60 secs by scintillation counting
Outline: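 HAPT1 transport: late-log T. b. brucei grown in HMI-9 + 10% FBS, washed into HEPES/bicarbonate assay buffer with 14 mM glucose, pH 7.3. [³H]-pentamidine at 30 nM final for 60 s with inhibitor; stopped with 2 mM ice-cold unlabeled pentamidine and spin through oil. Scintillation counting, sigmoid fit for Ki; triplicates, ≥3 independent experiments.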

[15] = tested on: Trypanosoma brucei brucei; test: Antitrypanosomal activity against Trypanosoma brucei brucei bloodstream forms assessed as decrease in cell count at EC50 after 36 hrs by hemocytometric analysis; format: functional, organism-based
Outline: (§4)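 Bloodstream-form T. b. brucei cultures started at 10⁵ cells/mL, with or without a range of compound concentrations (0.05, 0.25, 1 μM for the example shown) present continuously. Cell density tracked over 48 h by manual hemocytometer counts done in triplicate; mean values plotted.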

[16] = tested on: Trypanosoma brucei brucei; test: Antitrypanosomal activity against Trypanosoma brucei brucei bloodstream forms assessed as decrease in cell count at 2 times EC50 after 12 hrs by hemocytometric analysis; format: functional, organism-based; outline: as §4
[17] = tested on: Trypanosoma brucei brucei; test: Antitrypanosomal activity against wild type Trypanosoma brucei brucei Lister 427 assessed as decrease in viability at >700 times EC50 after 8 hrs by propidium iodide staining-based fluorescence microscopic analysis; format: functional, organism-based
Outline: (§5)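 Real-time propidium iodide integrity assay: 5 × 10⁵ trypanosomes per well in HMI-9 plus 10% FBS containing 9 μM PI, 37 °C, 5% CO₂. Fluorescence read on a plate fluorimeter (ex 544/em 620 nm) every 2 min for 250 cycles, more than 8 h. Strains run in parallel on one plate.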

[18] = tested on: Trypanosoma brucei brucei; test: Antitrypanosomal activity against diminazene-, pentamidine-, and melaminophenyl arsenical-resistant HAPT1-deficient Trypanosoma brucei brucei B48 harboring HAPT mutant gene assessed as decrease in viability at 15 times EC50 after 8 hrs by propidium iodide staining-based fluorescence microscopic analysis; format: functional, organism-based
Outline: (§6)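 Trypanosomes at 5 × 10⁵ cells/well in HMI-9 with 10% FBS and 9 μM propidium iodide, with compound at a range of concentrations. Fluorescence (ex 544, em 620 nm) was read every 2 min for 250 cycles (>8 h) at 37 °C and 5% CO2. All three strains ran in parallel on one plate, with drug-free controls.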

[19] = tested on: Trypanosoma brucei brucei; test: Antitrypanosomal activity against diminazene aceturate-resistant TbAT1 gene-deficient Trypanosoma brucei brucei AT1-KO assessed as decrease in viability at > 3.3 uM after 8 hrs by propidium iodide staining-based fluorescence microscopic analysis; format: functional, organism-based; outline: as §6
[20] = tested on: Trypanosoma brucei brucei; test: Antitrypanosomal activity against diminazene aceturate-resistant TbAT1 gene-deficient Trypanosoma brucei brucei AT1-KO assessed as decrease in viability at 15 times EC50 after 8 hrs by propidium iodide staining-based fluorescence microscopic analysis; format: functional, organism-based; outline: as §6
[21] = tested on: Trypanosoma brucei brucei; test: Antitrypanosomal activity against wild type Trypanosoma brucei brucei Lister 427 assessed as decrease in viability at 70 to 120 times EC50 after 8 hrs by propidium iodide staining-based fluorescence microscopic analysis; format: functional, organism-based; outline: as §5
[22] = tested on: Trypanosoma brucei brucei; test: Antitrypanosomal activity against diminazene-, pentamidine-, and melaminophenyl arsenical-resistant HAPT1-deficient Trypanosoma brucei brucei B48 harboring HAPT mutant gene assessed as decrease in viability at > 3.3 uM after 8 hrs by propidium iodide staining-based fluorescence microscopic analysis; format: functional, organism-based; outline: as §6
[23] = tested on: Trypanosoma brucei brucei; test: Antitrypanosomal activity against wild type Trypanosoma brucei brucei Lister 427 assessed as decrease in viability at > 3.3 uM after 8 hrs by propidium iodide staining-based fluorescence microscopic analysis; format: functional, organism-based; outline: as §5

Compound | selectivity ratio [1] | selectivity ratio [2] | Ratio EC50 [4] | EC50 [5] [nM] | EC50 [6] [nM] | Ki [7] [nM] | Ratio EC50 [8] | EC50 [9] [nM] | EC50 [10] [nM] | EC50 [12] [nM] | EC50 (L6) [nM] | Ki [14] [nM] | further results
CCCCCC[P+](CCCCCC)(CCCCCC)Cc1ccc(Cc2ccc(C[P+](CCCCCC)(CCCCCC)CCCCCC)cc2)cc1.[Br-].[Br-] | 5 | 543 | 1.2 | 39 | 33 | 9500 | 1 | 33 | 18100 | 180 | 964 | – | Activity [3]: Active; Activity [11]: Active; Activity [13]: inactive
CC(=O)N(c1ccc(C[P+](c2ccc(C)cc2)(c2ccc(C)cc2)c2ccc(C)cc2)cc1)c1ccc(C[P+](c2ccc(C)cc2)(c2ccc(C)cc2)c2ccc(C)cc2)cc1.[Br-].[Br-] | 137 | > 930 | 0.9 | 290 | 320 | 3600 | 0.9 | 300 | > 300000 | 159 | 21800 | 9200 | –
O=C(c1ccc(C[P+](c2ccccc2)(c2ccccc2)c2ccccc2)cc1)c1ccc(C[P+](c2ccccc2)(c2ccccc2)c2ccccc2)cc1.[Br-].[Br-] | 282 | > 1250 | 1.6 | 380 | 240 | 49000 | 1.5 | 360 | > 300000 | 260 | 73300 | – | –
Cc1ccc([P+](Cc2ccc(Oc3ccc(C[P+](c4ccc(C)cc4)(c4ccc(C)cc4)c4ccc(C)cc4)cc3)cc2)(c2ccc(C)cc2)c2ccc(C)cc2)cc1.[Br-].[Br-] | 14 | 3570 | 0.8 | 21 | 24 | – | 1 | 25 | 85700 | 170 | 2340 | – | Activity [3]: Active; Activity [11]: Active; Activity [13]: inactive
C[P+](C)(C)Cc1ccc(C(=O)c2ccc(C[P+](C)(C)C)cc2)cc1 | – | – | – | > 100000 | > 100000 | > 250000 | – | > 100000 | – | 127000 | > 173000 | > 250000 | –
CCCCCC[P+](CCCCCC)(CCCCCC)Cc1ccc(Oc2ccc(C[P+](CCCCCC)(CCCCCC)CCCCCC)cc2)cc1.[Br-].[Br-] | 9 | 593 | 1.1 | 41 | 37 | 7200 | 1.2 | 45 | 22100 | 109 | 1030 | 53000 | Activity [3]: Active; Activity [15]: Active; Activity [16]: Active; Activity [11]: Active; Activity [13]: inactive
Cc1ccc(C[P+](c2ccccc2)(c2ccccc2)c2ccccc2)cc1 | – | – | – | – | – | – | – | – | – | – | – | – | Activity [17]: Active
N=C(N)c1ccc(OCCCCCOc2ccc(C(=N)N)cc2)cc1 [PENTAMIDINE] | – | – | 70.9 | 567 | 8 | 56200 | 1.1 | 9 | – | – | – | 36 | –
CCCCCC[P+](CCCCCC)(CCCCCC)Cc1ccc(C(=O)c2ccc(C[P+](CCCCCC)(CCCCCC)CCCCCC)cc2)cc1.[Br-].[Br-] | 10 | 438 | 0.9 | 35 | 38 | 25000 | 1.2 | 47 | 16600 | 112 | 1110 | – | –
CCCCC[P+](CCCCC)(CCCCC)Cc1ccc(C(=O)c2ccc(C[P+](CCCCC)(CCCCC)CCCCC)cc2)cc1.[Br-].[Br-] | 30 | 338 | 0.9 | 180 | 200 | 2200 | 0.8 | 170 | 66800 | 289 | 8700 | 5200 | Activity [18]: Active; Activity [19]: Active; Activity [20]: Active; Activity [21]: Active; Activity [22]: Active; Activity [23]: Active
Cc1ccc([P+](Cc2ccc(Cc3ccc(C[P+](c4ccccc4)(c4ccccc4)c4ccc(C)cc4)cc3)cc2)(c2ccccc2)c2ccccc2)cc1.[Br-].[Br-] | 22 | > 1250 | 0.7 | 180 | 240 | 20000 | 0.8 | 190 | > 300000 | 200 | 4470 | – | –
O=C(c1ccc(C[P+](C2CCCCC2)(C2CCCCC2)C2CCCCC2)cc1)c1ccc(C[P+](C2CCCCC2)(C2CCCCC2)C2CCCCC2)cc1.[Br-].[Br-] | 166 | > 2100 | 1.8 | 250 | 140 | 39000 | 1.6 | 230 | > 300000 | 197 | 32700 | – | –
